Results on 17 molecules are retold here after ChEMBL document CHEMBL1130383, “Anesthetic activity of novel water-soluble 2 beta-morpholinyl steroids and their modulatory effects at GABAA receptors” (J Med Chem, 1997).

The nature of series [1]: Therapeutic index by the ratio between LD50 to HD50.
In series [2] the target is GABA-A receptor; anion channel. The series can be described thus: The concentration required to inhibit 50% of binding of [35S]TBPS to Gamma-aminobutyric acid A receptor to rat whole brain membranes. Type of series: cell membranes.
Series [3] has as its system Mus musculus. In words: Hypnotic dose was determined by observing loss of righting reflex for a minimum period of 30 sec in 50% of treated mice after i.v. administration. Type of series: functional. The procedure, abridged:
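Male CFLP mice (25–35 g), tested in the light period. Groups of eight received an i.v. lateral tail vein injection over 10 s (10 mL kg-1) on a μmol/kg dose series, e.g. 2–16, with extra doses added. Vehicle was saline for amine salts; standards were in HPCD/saline, emulsion or saline. HD50 with 95% confidence limits was obtained by probit analysis of the fraction showing LRR ≥30 s.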

The species entered for series [4] is Mus musculus. The series can be described thus: Effect on interval between loss of righting reflex and return to righting reflex (sleep duration) was measured at a dose twice that of hypnotic dose; caused convulsions and was not tested for the sleeping duration. Type of series: functional, organism-based.
Series [5] has as its system Mus musculus. In words: Hypnotic dose by observing loss of righting reflex for a minimum period of 30 sec in 50% of treated mice after iv administration; caused convulsions and not tested further. Format: functional, organism-based.
Series [6] deals with GABA-A receptor; anion channel (Bos taurus) (UniProt P10063+P08220+P20237+P08219+P10064+P22300). The series can be described thus: Concentration required to potentiate GABA-evoked currents in voltage-clamped bovine chromaffin cells by 300%. Format: functional. The procedure, abridged:
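Adult bovine chromaffin cells, primary culture, recorded 4 h to 2 days after plating. Whole-cell patch clamp, continuous superfusion with 140 mM NaCl, 2.8 mM KCl, 2 mM MgCl2, 1 mM CaCl2, 10 mM HEPES (pH 7.2). CsCl-based pipette solution, room temperature (18–22 °C). Currents filtered at 500 Hz. Steroid concentration enhancing the GABA-evoked response by 300% of control was interpolated; mean ± SEM of N cells.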

For orientation: IC50 means the midpoint of a concentration-inhibition curve. Higher therefore signals weaker potency in that assay. As for `CC(=O)[C@H]1CC[C@H]2[C@@H]3CC[C@H]4C[C@H](O)[C@@H](N5CCOCC5)C[C@]4(C)[C@H]3C(=O)C[C@]12C`, the selectivity ratio in series [1] was 4.6. The molecule also had a concentration for half-maximal inhibition (IC50) in series [2] of 2560 nM. Also, in the series on Mus musculus [3], the HD50 worked out at 34.6 µM/kg.

`CC(=O)SCC(=O)[C@H]1CC[C@H]2[C@@H]3CC[C@H]4C[C@H](O)[C@@H](N5CCOC(C)(C)C5)C[C@]4(C)[C@H]3CC[C@]12C`: in the series listed under Mus musculus [4], the SD entry is reported as “Convulsant”. The IC50 in series [2] is 32 nM. In addition, the HD50 entry with Mus musculus [5] is given as “Convulsant”.

Turning to `CC(=O)[C@H]1CC[C@H]2[C@@H]3CC[C@H]4C[C@H](O)[C@@H](N5C[C@@H](C)O[C@@H](C)C5)C[C@]4(C)[C@H]3C(=O)C[C@]12C`, the selectivity ratio in series [1] turned out to be 5.8. The same molecule yielded an IC50 in series [2] of 3200 nM. Also, the HD50 in the series with Mus musculus [3] is 14.4 µM/kg.

On to `CC(C)c1cccc(C(C)C)c1O` [PROPOFOL], for which the selectivity ratio in series [1] is 3.5. In the series on Mus musculus [3], this molecule showed an HD50 of 68 µM/kg. Also, the POT in series [6] amounted to 2000 nM.

In series [2], `CC(=O)OCC(=O)[C@H]1CC[C@H]2[C@@H]3CC[C@H]4C[C@H](O)[C@@H](N5CCOCC5)C[C@]4(C)[C@H]3CC[C@]12C` displayed an IC50 of 270 nM. The HD50 in the series with Mus musculus [3] was 31 µM/kg. Besides, in series [6], the POT stood at 660 nM.

Take `CC(=O)[C@H]1CC[C@H]2[C@@H]3CC[C@H]4C[C@H](O)[C@@H](N5CCO[C@H](C(C)C)C5)C[C@]4(C)[C@H]3C(=O)C[C@]12C`: the selectivity ratio in series [1] turned out to be 9.9. The IC50 in series [2] was 90 nM. In the series with Mus musculus [3], the HD50 was determined as 3.4 µM/kg.

In series [2], `CC(=O)[C@H]1CC[C@H]2[C@@H]3CC[C@H]4C[C@H](O)[C@@H](N5CCOC(C)(C)C5)C[C@]4(C)[C@H]3CC[C@]12C` gave an IC50 of 107 nM. This molecule also came in with an HD50 with Mus musculus [3] of 17.4 µM/kg. In addition, the POT in series [6] was 120 nM.

Regarding `CC1(C)CN([C@H]2C[C@@]3(C)[C@@H](CC[C@H]4[C@@H]5CC[C@H](C(=O)CO)[C@@]5(C)CC(=O)[C@@H]43)C[C@@H]2O)CCO1`, in series [2], the concentration for half-maximal inhibition (IC50) came to 5590 nM. For the same molecule, in the series on Mus musculus [3], the HD50 came out at 42.3 µM/kg. The POT in series [6] stood at 4400 nM.

In turn, `CC(=O)[C@H]1CC[C@H]2[C@@H]3CC[C@H]4C[C@H](O)CC[C@]4(C)[C@H]3CC[C@]12C` [BREXANOLONE] returned an IC50 in series [2] of 91 nM. Moreover, the HD50 with Mus musculus [3] came to 10 µM/kg. The POT in series [6] is 105 nM.

For the molecule `CC(=O)OCC(=O)[C@H]1CC[C@H]2[C@@H]3CC[C@H]4C[C@H](O)[C@@H](N5CCOC(C)(C)C5)C[C@]4(C)[C@H]3C(=O)C[C@]12C`, the IC50 in series [2] is 951 nM. For the same molecule, in the series with Mus musculus [3], the HD50 turned out to be 21.1 µM/kg. Moreover, the POT in series [6] was found to be 1300 nM.

In series [2], `C[C@]12C[C@H](N3CCOCC3)[C@@H](O)C[C@@H]1CC[C@@H]1[C@@H]2CC[C@]2(C)[C@@H](C(=O)CO)CC[C@@H]12` registered a half-maximal inhibitory concentration (IC50) of 3040 nM. Further, the HD50 in the series with Mus musculus [3] was determined as 31.6 µM/kg. In addition, in series [6], the POT worked out at 2300 nM.

`CCCC(C)C1(CC)C(=O)NC(=S)NC1=O` (stereo not given) [THIOPENTAL]: in series [1], the selectivity ratio stood at 3.7. The IC50 in series [2] stood at 29500 nM. Also, the HD50 in the series with Mus musculus [3] came to 83 µM/kg. The POT in series [6] was 30000 nM.

Turning to `CC(=O)[C@H]1CC[C@H]2[C@@H]3CC[C@H]4C[C@H](O)[C@@H](N5CCSC(C)(C)C5)C[C@]4(C)[C@H]3C(=O)C[C@]12C`, the selectivity ratio in series [1] was 16.3. The molecule also registered an IC50 in series [2] of 209 nM. Moreover, the HD50 with Mus musculus [3] worked out at 13.7 µM/kg.

As for `C[C@]12C[C@H](N3CCOCC3)[C@@H](O)C[C@@H]1CC[C@H]1[C@@H]3CC[C@H](C(=O)CCl)[C@@]3(C)CC(=O)[C@@H]12`, in the series filed under Mus musculus [4], the SD entry is listed as “Convulsant”. In series [2], this molecule displayed an IC50 of 9040 nM. For the same molecule, the POT in series [6] amounted to 1500 nM. The HD50 entry in the series with Mus musculus [5] was “Convulsant”.

On to `CC(=O)[C@H]1CC[C@H]2[C@@H]3CC[C@@H]4C[C@H](O)CC[C@]4(C)[C@H]3CC[C@]12C` [ELTANOLONE], for which the IC50 in series [2] is 117 nM. Besides, the HD50 in the series on Mus musculus [3] turned out to be 9.5 µM/kg. The POT in series [6] stood at 115 nM.

On to `CC[C@@H]1CN([C@H]2C[C@@]3(C)[C@@H](CC[C@H]4[C@@H]5CC[C@H](C(C)=O)[C@@]5(C)CC(=O)[C@@H]43)C[C@@H]2O)CCO1`, for which the selectivity ratio in series [1] was 5.8. Also, the 50% inhibitory concentration (IC50) in series [2] was determined as 317 nM. The HD50 in the series with Mus musculus [3] worked out at 8.7 µM/kg. Besides, the POT in series [6] is 910 nM.

In the case of `C[C@]12C[C@H](N3CCOCC3)[C@@H](O)C[C@@H]1CC[C@@H]1[C@@H]2CC[C@]2(C)[C@@H](C(=O)CCl)CC[C@@H]12`, in series [1], the selectivity ratio was found to be 6.1. Moreover, in series [2], the IC50 came to 171 nM. Further, the HD50 in the series with Mus musculus [3] is 8.5 µM/kg. In series [6], the POT turned out to be 150 nM.
